Experimental data published in ChEMBL document CHEMBL4400518, “Synthesis, antimicrobial and cytotoxic activities, and molecular docking studies of N-arylsulfonylindoles containing an aminoguanidine, a semicarbazide, and a thiosemicarbazide moiety” (Eur J Med Chem, 2019).
In brackets after ≈: the same amount, converted by molar mass.

Columns and labels:
Format in all cases: functional
[1] = system: Staphylococcus aureus; assay: Antibacterial activity against Staphylococcus aureus CMCC(B) 26003 measured after 24 hrs by ELISA; conditions: CMCC(B) 26003, 24 h
In short: (§1)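 Broth microdilution MIC. Mid-log bacteria in MHB or TSB diluted 1000-fold, inoculated at 10^5 CFU/mL. Compounds added from DMSO stocks; final DMSO at most 0.05%. Incubation 24 h at 37 °C. Growth read as absorbance at 630 nm. MIC taken as the lowest concentration giving complete growth inhibition. Three independent experiments.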

[2] = system: Staphylococcus aureus; assay: Antibacterial activity against Staphylococcus aureus CMCC 25923 measured after 24 hrs by ELISA; conditions: CMCC 25923, 24 h; in short: as §1
[3] = system: Streptococcus pyogenes; assay: Antibacterial activity against Streptococcus pyogenes CMCC 32067 measured after 24 hrs by ELISA; conditions: CMCC 32067, 24 h; in short: as §1
[4] = system: Streptococcus pneumoniae; assay: Antibacterial activity against Streptococcus pneumoniae CMCC 31968 measured after 24 hrs by ELISA; conditions: CMCC 31968, 24 h
[5] = system: Enterococcus faecalis; assay: Antibacterial activity against Enterococcus faecalis CMCC 29212 measured after 24 hrs by ELISA; conditions: CMCC 29212, 24 h; in short: as §1
[6] = system: Bacillus subtilis; assay: Antibacterial activity against Bacillus subtilis CMCC 63501 measured after 24 hrs by ELISA; conditions: CMCC 63501, 24 h; in short: as §1
[7] = system: Escherichia coli; assay: Antibacterial activity against Escherichia coli CMCC 25922 measured after 24 hrs by ELISA; conditions: CMCC 25922, 24 h; in short: as §1
[8] = system: Escherichia coli; assay: Antibacterial activity against Escherichia coli CMCC 44568 measured after 24 hrs by ELISA; conditions: CMCC 44568, 24 h; in short: as §1
[9] = system: Pseudomonas aeruginosa; assay: Antibacterial activity against Pseudomonas aeruginosa CMCC 27853 measured after 24 hrs by ELISA; conditions: CMCC 27853, 24 h; in short: as §1
[10] = system: Pseudomonas aeruginosa; assay: Antibacterial activity against Pseudomonas aeruginosa CMCC 10104 measured after 24 hrs by ELISA; conditions: CMCC 10104, 24 h; in short: as §1

Structure (SMILES)	MIC [1] [µM]	MIC [2] [µM]	MIC [3] [µM]	MIC [4] [µM]	MIC [5] [µM]	MIC [6] [µM]	MIC [7] [µM]	MIC [8] [µM]	MIC [9] [µM]	MIC [10] [µM]
CC/C(=N/NC(N)=O)c1cn(S(=O)(=O)c2ccc(C)cc2)c2ccccc12	333 (≈ 128 µg/mL)	83.3 (≈ 32 µg/mL)	> 333	> 333	> 333	333 (≈ 128 µg/mL)	> 333	> 333	> 333	> 333
CC/C(=N/NC(=N)N)c1cn(S(=O)(=O)c2ccccc2)c2ccc(Br)cc12	4.47 (≈ 2 µg/mL)	4.47 (≈ 2 µg/mL)	> 286	1.12 (≈ 0.502 µg/mL)	8.95 (≈ 4.01 µg/mL)	4.47 (≈ 2 µg/mL)	17.9 (≈ 8.03 µg/mL)	4.47 (≈ 2 µg/mL)	> 286	> 286
Cc1ccc(S(=O)(=O)n2cc(/C=N\NC(N)=O)c3ccccc32)cc1	44.9 (≈ 16 µg/mL)	180 (≈ 64.1 µg/mL)	> 360	> 360	> 360	44.9 (≈ 16 µg/mL)	360 (≈ 128 µg/mL)	360 (≈ 128 µg/mL)	360 (≈ 128 µg/mL)	> 360
N=C(N)N/N=C\c1cn(S(=O)(=O)c2ccccc2)c2ccccc12	5.87 (≈ 2 µg/mL)	11.7 (≈ 4 µg/mL)	> 375	46.9 (≈ 16 µg/mL)	46.9 (≈ 16 µg/mL)	11.7 (≈ 4 µg/mL)	> 375	23.5 (≈ 8.01 µg/mL)	46.9 (≈ 16 µg/mL)	23.5 (≈ 8.01 µg/mL)
Cc1ccc(S(=O)(=O)n2cc(/C=N\NC(N)=S)c3ccccc32)cc1	343 (≈ 128 µg/mL)	> 343	> 343	> 343	> 343	> 343	> 343	> 343	343 (≈ 128 µg/mL)	> 343
C/C(=N/NC(=N)N)c1cn(S(=O)(=O)c2ccccc2)c2ccccc12	22.5 (≈ 8.01 µg/mL)	22.5 (≈ 8.01 µg/mL)	22.5 (≈ 8.01 µg/mL)	1.4 (≈ 0.498 µg/mL)	45.1 (≈ 16 µg/mL)	22.5 (≈ 8.01 µg/mL)	45.1 (≈ 16 µg/mL)	11.3 (≈ 4.01 µg/mL)	90.1 (≈ 32 µg/mL)	45.1 (≈ 16 µg/mL)
CC/C(=N/NC(=N)N)c1cn(S(=O)(=O)c2ccc(C)cc2)c2ccccc12	5.22 (≈ 2 µg/mL)	10.4 (≈ 4 µg/mL)	5.22 (≈ 2 µg/mL)	83.5 (≈ 32 µg/mL)	20.9 (≈ 8.01 µg/mL)	10.4 (≈ 4 µg/mL)	20.9 (≈ 8.01 µg/mL)	20.9 (≈ 8.01 µg/mL)	334 (≈ 128 µg/mL)	> 334
CC/C(=N/NC(N)=O)c1cn(S(=O)(=O)c2ccccc2)c2ccc(Br)cc12	> 286	> 286	> 286	> 286	> 286	> 286	> 286	> 286	> 286	> 286
C/C(=N/NC(N)=S)c1cn(S(=O)(=O)c2ccccc2)c2ccccc12	344 (≈ 128 µg/mL)	344 (≈ 128 µg/mL)	> 344	> 344	> 344	172 (≈ 64.1 µg/mL)	344 (≈ 128 µg/mL)	344 (≈ 128 µg/mL)	344 (≈ 128 µg/mL)	> 344
NC(=S)N/N=C\c1cn(S(=O)(=O)c2ccccc2)c2ccc(Br)cc12	294 (≈ 128 µg/mL)	> 294	> 294	> 294	> 294	> 294	> 294	> 294	> 294	> 294
NC(=S)N/N=C\c1cn(S(=O)(=O)c2ccccc2)c2ccccc12	179 (≈ 64.1 µg/mL)	> 358	> 358	> 358	> 358	> 358	> 358	> 358	358 (≈ 128 µg/mL)	> 358
CC/C(=N/NC(N)=S)c1cn(S(=O)(=O)c2ccc(C)cc2)c2ccccc12	320 (≈ 128 µg/mL)	320 (≈ 128 µg/mL)	> 320	> 320	> 320	> 320	> 320	> 320	> 320	> 320
NC(=O)N/N=C\c1cn(S(=O)(=O)c2ccccc2)c2ccccc12	93.6 (≈ 32 µg/mL)	93.6 (≈ 32 µg/mL)	> 374	> 374	> 374	93.6 (≈ 32 µg/mL)	> 374	> 374	> 374	> 374
CC/C(=N/NC(N)=O)c1cn(S(=O)(=O)c2ccccc2)c2ccccc12	> 346	346 (≈ 128 µg/mL)	> 346	> 346	> 346	> 346	> 346	> 346	> 346	> 346
CC/C(=N/NC(=N)N)c1cn(S(=O)(=O)c2ccccc2)c2ccccc12	21.7 (≈ 8.01 µg/mL)	21.7 (≈ 8.01 µg/mL)	10.8 (≈ 4 µg/mL)	10.8 (≈ 4 µg/mL)	43.4 (≈ 16 µg/mL)	> 347	43.4 (≈ 16 µg/mL)	43.4 (≈ 16 µg/mL)	173 (≈ 64.1 µg/mL)	43.4 (≈ 16 µg/mL)
CC/C(=N/NC(N)=S)c1cn(S(=O)(=O)c2ccccc2)c2ccccc12	64 (≈ 24.7 µg/mL)	332 (≈ 128 µg/mL)	> 332	> 332	166 (≈ 64.1 µg/mL)	82.9 (≈ 32 µg/mL)	332 (≈ 128 µg/mL)	332 (≈ 128 µg/mL)	332 (≈ 128 µg/mL)	> 332
CC/C(=N/NC(N)=S)c1cn(S(=O)(=O)c2ccccc2)c2ccc(Br)cc12	276 (≈ 128 µg/mL)	> 276	> 276	> 276	> 276	69 (≈ 32.1 µg/mL)	> 276	> 276	276 (≈ 128 µg/mL)	> 276
C/C(=N/NC(N)=O)c1cn(S(=O)(=O)c2ccccc2)c2ccccc12	360 (≈ 128 µg/mL)	> 360	> 360	> 360	> 360	89.9 (≈ 32 µg/mL)	> 360	> 360	> 360	> 360
NC(=O)N/N=C\c1cn(S(=O)(=O)c2ccccc2)c2ccc(Br)cc12	38.1 (≈ 16.1 µg/mL)	305 (≈ 128 µg/mL)	> 305	> 305	> 305	19.1 (≈ 8.03 µg/mL)	> 305	> 305	> 305	> 305

The next lines start with the values.

MIC [1] [µM]	MIC [2] [µM]	MIC [3] [µM]	MIC [4] [µM]	MIC [5] [µM]	MIC [6] [µM]	MIC [7] [µM]	MIC [8] [µM]	MIC [9] [µM]	MIC [10] [µM]	Structure (SMILES)
346 (≈ 128 µg/mL)	> 346	> 346	> 346	> 346	346 (≈ 128 µg/mL)	> 346	> 346	> 346	> 346	C/C(=N/NC(N)=O)c1cn(S(=O)(=O)c2ccc(C)cc2)c2ccccc12
4.62 (≈ 2.01 µg/mL)	4.62 (≈ 2.01 µg/mL)	296 (≈ 128 µg/mL)	4.62 (≈ 2.01 µg/mL)	9.24 (≈ 4.01 µg/mL)	9.24 (≈ 4.01 µg/mL)	18.5 (≈ 8.03 µg/mL)	9.24 (≈ 4.01 µg/mL)	> 296	> 296	C/C(=N/NC(=N)N)c1cn(S(=O)(=O)c2ccccc2)c2ccc(Br)cc12
134 (≈ 64.2 µg/mL)	268 (≈ 128 µg/mL)	> 268	> 268	> 268	> 268	268 (≈ 128 µg/mL)	268 (≈ 128 µg/mL)	> 268	> 268	CC/C(=N/NC(N)=S)c1cn(S(=O)(=O)c2ccc(C)cc2)c2ccc(Br)cc12
> 277	> 277	> 277	> 277	> 277	> 277	> 277	> 277	> 277	> 277	CC/C(=N/NC(N)=O)c1cn(S(=O)(=O)c2ccc(C)cc2)c2ccc(Br)cc12
284 (≈ 128 µg/mL)	> 284	> 284	> 284	> 284	> 284	> 284	> 284	> 284	> 284	Cc1ccc(S(=O)(=O)n2cc(/C=N\NC(N)=S)c3cc(Br)ccc32)cc1
284 (≈ 128 µg/mL)	> 284	> 284	> 284	> 284	284 (≈ 128 µg/mL)	> 284	> 284	> 284	> 284	C/C(=N/NC(N)=S)c1cn(S(=O)(=O)c2ccccc2)c2ccc(Br)cc12
276 (≈ 128 µg/mL)	276 (≈ 128 µg/mL)	> 276	> 276	> 276	> 276	> 276	> 276	> 276	> 276	C/C(=N/NC(N)=S)c1cn(S(=O)(=O)c2ccc(C)cc2)c2ccc(Br)cc12
332 (≈ 128 µg/mL)	332 (≈ 128 µg/mL)	> 332	> 332	332 (≈ 128 µg/mL)	166 (≈ 64.1 µg/mL)	332 (≈ 128 µg/mL)	332 (≈ 128 µg/mL)	332 (≈ 128 µg/mL)	> 332	C/C(=N/NC(N)=S)c1cn(S(=O)(=O)c2ccc(C)cc2)c2ccccc12
295 (≈ 128 µg/mL)	295 (≈ 128 µg/mL)	> 295	> 295	36.9 (≈ 16 µg/mL)	295 (≈ 128 µg/mL)	> 295	> 295	> 295	> 295	C/C(=N/NC(N)=O)c1cn(S(=O)(=O)c2ccccc2)c2ccc(Br)cc12
286 (≈ 128 µg/mL)	> 286	> 286	> 286	> 286	8.93 (≈ 4.01 µg/mL)	> 286	> 286	> 286	> 286	C/C(=N/NC(N)=O)c1cn(S(=O)(=O)c2ccc(C)cc2)c2ccc(Br)cc12
